OX1R antag-1 – human HCRTR1 antagonism; CHO/OX1R cells, Fluo-8 calcium fluorescence, orexin A; inhibition, % at 5 µM; actives 0.43% (n = 330,000); AID 434989;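 active = inhibition above its plate's threshold, mean inhibition of all tested compounds on the plate plus 3 SD, cut at about 37% in these data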;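 note: 0% = orexin A challenge wells and 100% = SB-334867-A antagonist wells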
Target sequence (O43613 whole entry, looked up): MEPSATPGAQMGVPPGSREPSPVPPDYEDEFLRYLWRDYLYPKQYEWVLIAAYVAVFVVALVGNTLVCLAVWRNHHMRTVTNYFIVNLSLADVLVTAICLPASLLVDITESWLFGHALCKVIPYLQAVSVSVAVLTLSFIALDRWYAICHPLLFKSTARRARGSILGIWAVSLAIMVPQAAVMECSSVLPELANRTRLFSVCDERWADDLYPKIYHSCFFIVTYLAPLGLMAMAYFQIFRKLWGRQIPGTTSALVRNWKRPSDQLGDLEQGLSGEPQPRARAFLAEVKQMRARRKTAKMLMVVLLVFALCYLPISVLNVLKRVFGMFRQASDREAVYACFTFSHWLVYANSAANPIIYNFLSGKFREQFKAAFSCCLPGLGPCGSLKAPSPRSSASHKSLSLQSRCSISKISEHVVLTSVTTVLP
OX1R antag-2 – blocks the human orexin 1 receptor. actives 1.8% (n = 330,000). OX1R-expressing cells, FRET antagonist read-out. O43613. AID 485270. inhibition, % at 6.6 µM; in the data active = inhibition mostly above about 38%, no sharp cut-off; inactive = mostly below about 40%;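 note: 0% = agonist challenge alone and 100% = reference antagonist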
TAAR1 antagonist – human TAAR1 antagonism; Q96RJ0; CHO RD-HGA16 TAAR1, Fluo-8 calcium fluorescence, antagonist; inhibition, % at 3 µM; actives 1.5% (n = 360,000);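 active = inhibition above a per-plate cutoff, the mean inhibition of test compounds on that plate plus 3 SD, cut at about 49% in these data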;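 note: 0% = DMSO plus EC80 beta-PEA response and 100% = DMSO alone without agonist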
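Material: RD-HGA16 CHO cells with stable hTAAR1 and Gα16; Dosing: single nominal final test compound concentration of 3 µM; Schedule: seeding 17-24 h prior, 75-min 37 °C, 30-min RT dye loading; Detection: kinetic Fluo-8 calcium fluorescence measurement; Measure: % inhibition from peak post-agonist over basal fluorescence ratio; Benchmarks: vehicle and agonist controls.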
CHO parental Ca – signal in parental CHO cells, OX1R antagonist counter-screen; parental CHO-K1, ATP-induced calcium, Fluo-8 fluorescence; inhibition, % at 5.6 µM; actives 0.63% (n = 330,000); AID 463079;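 active = inhibition above that plate's mean sample inhibition plus 3 SD, cut at about 26% in these data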;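 note: 0% = ATP-challenged DMSO wells and 100% = DMSO wells without ATP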
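test system = CHO parental line | reagent = ATP stimulus | measured by = intracellular calcium via Fluo-8 no-wash fluorescent dye | control set = ATP and no-ATP DMSO wells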
TAAR1 ag – human TAAR1 agonism. Q96RJ0. CHO RD-HGA16 TAAR1, Fluo-8 calcium fluorescence; vehicle wells 0%, saturating PEA agonist 100%. activation, % at 3 µM. actives 0.99% (n = 360,000). AID 624467;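 active = activation above the mean activation of all test compounds in the run plus 3 SD, cut at about 38% in these data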
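Test system: RD-HGA16 (CHO) cells co-expressing Gα16 and hTAAR1 / Benchmarks: DMSO vehicle as 0%, PEA at EC100 as 100% / Repeats: no replicates (n 1) / Measure: % activation from peak over basal fluorescence ratio, DMSO-to-PEA scaled / Timing: 17-24 h plating, Fluo-8 75 min 37 °C, 30 min RT / Technique: kinetic Fluo-8 calcium fluorescence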
GPR7 antagonist – antagonists of human GPR7 (neuropeptides B/W receptor 1). GPR7-expressing cells, fluorescence antagonist assay. inhibition, % at 4.4 µM. actives 1.1% (n = 290,000); in the data active = inhibition above about 16%, passing the limit was not always enough;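 note: cells stimulated with the agonist NPW; 0% = agonist with vehicle and 100% = vehicle without agonist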
Target sequence (P48145 whole entry, looked up): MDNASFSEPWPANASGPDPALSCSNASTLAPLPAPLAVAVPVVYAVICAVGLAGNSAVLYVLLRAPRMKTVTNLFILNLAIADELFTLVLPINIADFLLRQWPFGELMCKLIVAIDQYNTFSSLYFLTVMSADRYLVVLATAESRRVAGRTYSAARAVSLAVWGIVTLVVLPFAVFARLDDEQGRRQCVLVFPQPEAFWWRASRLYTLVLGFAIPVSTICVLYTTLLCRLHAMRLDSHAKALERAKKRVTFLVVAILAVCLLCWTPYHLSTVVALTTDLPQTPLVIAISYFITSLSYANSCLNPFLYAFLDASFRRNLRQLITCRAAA
GPR7 antag conf – confirmation of human GPR7 antagonists. shares compounds with GPR7 antagonist. GPR7-expressing cells, calcium fluorescence antagonist mode. inhibition, % at 4.4 µM. actives 52% (n = 2,400). AID 1952; in the data active = inhibition above about 24%;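 note: stimulated with the GPR7 agonist NPW; 0% = agonist plus vehicle and 100% = vehicle alone without agonist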
MCHR1 antagonist – antagonizes human MCHR1, a GPR7 antagonist counter-screen | shares compounds with GPR7 antagonist | AID 2148 | actives 62% (n = 2,400) | inhibition, % at 4.4 µM | MCHR1-expressing cells, fluorescence antagonist assay; in the data active = inhibition above about 22%;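 note: 0% = vehicle with agonist and 100% = vehicle without agonist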
Starred values were filed as active, the others as inactive; · = no result given. Rows were chosen to be rich in hits. Some 4.6% of all compounds tested hit in one or more screens of this group.

SMILES | OX1R antag-1 | OX1R antag-2 | TAAR1 antagonist | CHO parental Ca | TAAR1 ag | GPR7 antagonist | GPR7 antag conf | MCHR1 antagonist
Clc1ccc2[nH]c3c(NCC4CCCO4)ncnc3c2c1 (configuration not stated) | 39.5 | 124.0* | 53.9* | 38.2* | 15.0 | 37.8* | 8.0 | 62.1*
Cc1nc(C)c(C(=O)Nc2ncc([N+](=O)[O-])s2)o1 | -7.4 | 31.8 | -14.6 | -13.3 | 0.6 | -26.8 | · | ·
COc1cc(/C=N/n2cnc3c(sc4nc(C)cc(C)c43)c2=O)ccc1O | -8.1 | 7.1 | · | -6.7 | · | -15.1 | · | ·
CCc1ccc([C@@H]2C[C@H]3CN(Cc4ccccc4OC)C(=O)[C@]34CCCN24)cc1 | -22.6 | 9.7 | -9.0 | -17.9 | 7.0 | 24.4* | 3.0 | -1.0
c1csc(CNc2ccn3nc(-c4ccc(OCCN5CCOCC5)cc4)cc3n2)c1 | · | · | 33.1 | · | 29.3 | · | · | ·
CCN1C(=O)C(=O)N(CC(=O)c2[nH]c(C)c(C(C)=O)c2C)C1=O | -11.7 | 13.1 | -9.9 | -5.3 | 1.5 | · | · | ·
CCOc1ccc(C(=O)/C=C/c2ccc(SC)cc2)cc1 | -16.2 | 11.7 | 19.7 | -17.3 | 4.1 | 36.8* | 41.4* | 44.9*
COc1ccccc1NC(=O)COc1ccc(C(=O)OCC(=O)NC(C)(C)C)cc1OC | -23.6 | 29.6 | 20.0 | -32.4 | 16.3 | -11.8 | · | ·
COc1ccc(CCN2C(=O)CC(NNC(=O)c3cccc(O)c3)C2=O)cc1 (configuration not stated) | -0.8 | -2.6 | -14.4 | -0.6 | 0.6 | -7.4 | · | ·
Cc1cccn2c(CNC3CCCc4ccccc43)c(C(=O)N3CCOCC3)nc12 (configuration not stated) | -21.7 | 21.1 | -10.0 | -16.3 | 6.7 | -4.0 | · | ·
COc1cc(OC)cc(C(=O)N2CCCC(Nc3ccc(F)cc3)C2)c1 (configuration not stated) | -39.6 | 15.9 | -11.3 | -17.6 | -0.6 | 27.8* | -14.6 | -11.3
Cc1ccc(S(=O)(=O)NCc2ccc(C(=O)NCc3cccnc3)cc2)cc1 | -18.2 | 14.7 | · | -14.1 | · | 22.7* | -4.0 | 0.1
O=C(Nc1ccc(F)cc1)c1cccc(N2C(=O)C3C4C=CC(C5CC45)C3C2=O)c1 (configuration not stated) | -19.6 | 14.8 | 39.6 | -7.6 | 8.7 | 26.5* | 24.4* | 44.9*
C/C(CC(=O)Nc1cccc2c1CCCC2)=N\NC(=O)c1cccc2ccccc12 | -16.7 | 19.2 | 10.5 | -18.1 | 1.4 | 16.1 | · | ·
COc1ccccc1N1CCN(CC(=O)Nc2ccc(C)c(F)c2)CC1 | -14.2 | 2.6 | -14.4 | -28.5 | 6.1 | 26.5* | -2.6 | 1.1
CCOc1ccc(Cn2ccnc2)cc1[N+](=O)[O-] | -5.7 | 18.7 | -9.2 | -7.6 | 0.5 | -3.4 | · | ·
O=C(CNC(=O)c1ccco1)OCc1c(F)cccc1Cl | 2.0 | 7.9 | 12.6 | -5.1 | 23.9 | 24.8* | 0.3 | 7.0
O=C(OCC(=O)N1CCc2ccccc21)c1ccc[n+]([O-])c1 | -8.9 | 5.4 | -2.0 | -10.3 | 5.5 | -6.5 | · | ·
Cn1ccnc1C1CCCCN1Cc1nc(-c2ccc(Cl)cc2)no1 (configuration not stated) | -31.4 | 21.1 | -9.3 | -1.3 | 0.6 | 26.1* | 34.1* | 21.8*
Cc1ccc(C(O)(C(=O)NN(C(=O)c2ccccc2)c2ccccc2)c2ccc(C)cc2)cc1 | -5.1 | 25.2 | 6.2 | -1.6 | 4.6 | 35.8* | 39.5* | 22.9*
Cc1ccc(C(=O)Nc2ccc(S(=O)(=O)N3CCN(C)CC3)cc2)cc1 | -24.4 | 11.8 | 4.7 | -13.5 | 6.0 | 45.0* | 0.0 | 4.7
O=C(Nc1nc2ccccc2s1)C1CCN(S(=O)(=O)c2cc([N+](=O)[O-])ccc2Cl)CC1 | 51.2* | 84.0* | 45.8 | 79.6* | 7.6 | 31.9* | 75.2* | 74.6*
CCn1c(NCc2ccccn2)nc2ccccc21 | -6.8 | 19.4 | 2.2 | 0.7 | -0.4 | -6.4 | · | ·
Cc1cc(/C=N/Nc2ccc([N+](=O)[O-])cn2)c(C)n1-c1ccccc1 | 2.1 | 27.2 | 40.2 | -6.9 | -3.7 | 4.4 | · | ·
O=C(c1ccco1)N(CCC(c1ccccc1)c1ccco1)Cc1ccc(F)cc1 (configuration not stated) | 4.0 | 0.5 | · | 6.1 | · | 17.4 | · | ·
SMILES | OX1R antag-1 | OX1R antag-2 | TAAR1 antagonist | CHO parental Ca | TAAR1 ag | GPR7 antagonist | GPR7 antag conf | MCHR1 antagonist
O=C(c1ccco1)N1CCN(S(=O)(=O)c2ccc(Br)s2)CC1 | -21.6 | 12.2 | 10.0 | -15.2 | 8.3 | 46.8* | 8.8 | -1.1
O=S(=O)(Nc1nccs1)c1ccc(NS(=O)(=O)c2c(F)cc(F)c(Cl)c2F)cc1 | -8.2 | 7.6 | -1.6 | -0.1 | -0.3 | · | · | ·
O=C(CCl)Nc1ncc(S(=O)(=O)c2ccc([N+](=O)[O-])cc2)s1 | 7.7 | 23.8 | -7.2 | -8.8 | 2.9 | · | · | ·
Cc1ccc(C)c(-n2cc(CN3CCCN(C=O)CC3)c(-c3ccccc3)n2)c1 | -6.4 | 7.3 | -14.1 | -8.5 | 4.6 | -21.5 | · | ·
Cc1ccc(C(=O)NC2CCCc3ccccc32)cc1[N+](=O)[O-] (configuration not stated) | -26.0 | 11.8 | -17.6 | -23.4 | -0.5 | 34.4* | 24.6* | 55.1*
CCc1cc(=O)[nH]c(SCC(=O)Nc2cc(C)on2)n1 | -8.6 | 8.4 | -20.3 | -2.7 | -0.4 | · | · | ·
COc1cc(C(C(=O)NC2CCCC2)N(Cc2ccco2)C(=O)c2snc(C(N)=O)c2N)cc(OC)c1OC (configuration not stated) | -27.9 | 23.1 | 16.1 | -20.1 | 10.1 | -13.9 | · | ·
CCOc1ccc(-n2c(SCc3nc(-c4ccc(C)cc4)no3)nnc2-c2ccncc2)cc1 | -38.5 | 15.2 | 8.7 | -23.6 | 4.8 | 36.7* | 29.0* | 31.4*
N#Cc1ccc(NC(=O)Nc2ccc(Cl)cc2)cc1 | 67.8* | 100.3* | 2.1 | 75.3* | 32.4 | 30.4* | 58.0* | 56.9*
COC(=O)[C@@]12CCCN1[C@H](c1ccc(-c3ccc(OC)cc3)c(OC)c1)[C@H]1C(=O)N(C)C(=O)[C@H]12 | -19.5 | 1.8 | -4.1 | -11.4 | 0.2 | · | · | ·
C/C(=N\NC(=O)CNC(=O)c1ccco1)c1ccc(Br)cc1 | -10.0 | 16.1 | -18.7 | 8.8 | -0.1 | 24.1* | 18.0 | 10.1
Cc1cccc(N(CC(=O)NC2CCCCC2)C(=O)CCCC(=O)Nc2ccccn2)c1C | -23.9 | 2.4 | -0.2 | -15.0 | -0.5 | 29.4* | 21.1 | 12.4
O=C(CCn1nc(-c2ccccc2)ccc1=O)N1CCN(c2ccccc2)CC1 | -16.9 | 10.3 | 10.3 | -11.5 | 8.0 | 1.3 | · | ·

Screening results as filed in PubChem BioAssay.
